Experimental data from different studies.
Each line is one published result; the experiments were not run side by side.
Target: Dual specificity protein kinase CLK4 (CLK4, Homo sapiens, UniProt Q9HAZ1)

The remaining binding of `COc1ncccc1-c1cnn2ccc(N3CCN(C(=O)OC(C)C)CC3)nc12` is reported as 98% (binding, competition with immobilised ligand; 1 µM).
`C#Cc1n[nH]c2c(-c3cn([C@@H](C)c4ccccn4)c(=O)[nH]c3=O)cc(F)cc12` has an inhibition of 8.9% (enzyme activity, inhibitor; 0.1 µM).
`Cn1cncc1[C@@](O)(COc1ccc(C#N)cc1-c1ccc(OC(F)(F)F)cc1)c1ccc(C#N)cc1` gave a remaining binding of 96% (cell-free assay, competition with immobilised ligand; 1 µM).
`C#Cc1n[nH]c2c(-c3cn([C@@H](C)c4ccccc4)c(=O)[nH]c3=O)cc(F)cc12` gave an inhibition of -0.9% (enzyme activity, inhibitor; 0.1 µM).
`O=c1[nH]c2ccccc2n1C1CCN(Cc2ccc(-c3[nH]c4cc5ncnc5cc4nc3-c3ccccc3)cc2)CC1` gave a remaining signal of 92.8% (cell-free assay; 0.5 µM).
For `COc1cc(Nc2ncc(F)c(Nc3ccc4c(n3)NC(=O)C(C)(C)O4)n2)cc(OC)c1OC`, the inhibition was 85% (binding, competition with immobilised ligand; 10 µM).
`Cc1nn(C)cc1-c1nc2c(N3CCN(Cc4ccc(Cl)cc4)CC3)c(Cl)cnc2[nH]1` gave a remaining binding of 100% (binding, competition with immobilised ligand; 1 µM).
The remaining activity of `CC(C)(C)c1cc(C=C(C#N)C#N)cc(Br)c1O` is reported as 88.6% (enzyme activity, inhibitor; 0.5 µM).
`Nc1ncc(-c2nc(N3CCOCC3)nc(N3CCOCC3)n2)c(C(F)F)n1` gave a remaining binding of 30% (binding, competition with immobilised ligand; 10 µM).
